Measured values gathered from unrelated publications.
Lines come from different studies, so protocols differ.
Sample: plasma

| SMILES | test system | setting | Tmax |
| --- | --- | --- | --- |
| CNC(=O)n1ccc2cc(Oc3ccnc(NC(=O)c4ccc(C5CCN(CCO)CC5)cc4)c3)c(OCCOC)cc21 | human | oral, 35 mg, single dose, healthy volunteers | 2 h |
| NS(=O)(=O)OC[C@@H]1C[C@@H](n2ccc3c(N[C@H]4CCc5ccccc54)ncnc32)C[C@@H]1O | human | intravenous, 15 mg/m², patients | 1.13 h |
| Cn1cc(Nc2nc(N)nc(-c3cccc(-n4ccc5cc(C6CC6)cc(F)c5c4=O)c3CO)n2)cn1 | human | oral, 900 mg, single dose, fasted, suspension | 4 h |
| CN1CC[C@@H](c2c(O)cc(O)c3c(=O)cc(-c4ccc(C(F)(F)F)cc4Cl)oc23)[C@@H]1CO | human | oral, 200 mg, patients | 5.2 h |
| Cl.[2H]C([2H])([2H])CC(=O)c1cnc(NC(=O)C2CC2)cc1Nc1cccc(-c2ncn(C([2H])([2H])[2H])n2)c1OC | human | oral, 10 mg, multiple doses, once daily, fasted | 1.6 h |
| COc1ccc([C@@H](O)c2cc(-c3ncnc4cc(N5CCOCC5)ccc34)c(F)cc2Cl)nn1 | human | oral, 250 mg, single dose, patients | 1.03 h |
| C[C@H](O)C(=O)C1=Nc2c(nc(N)[nH]c2=O)NC1 | human | oral, 20 mg/kg, single dose, healthy volunteers | 4 h |
| Cc1ccc(C(=O)Nc2ccc(CN3CCN(C)CC3)c(C(F)(F)F)c2)cc1C#Cc1cnc2[nH]ncc2c1 | human | oral, 20 mg, healthy volunteers | 8 h |
| CC(C)n1c(Nc2cccnc2)nc2cnc(Nc3ccc(N4CCN(C)CC4)cc3)nc21 | male human | oral, 100 mg, single dose, healthy volunteers | 1.5 h |
